Reference: the RNAGym collection of RNA variant scans (doi:10.1002/anie.201605470)

B1: Osa-1-4 twister ribozyme (parent)
chain: CCGCCUAACACUGCCAAUGCCGGUCCCAAGCCCGGAUAAAAGUGGAGGGGGCGG

Variants of: B1
Assay: self-cleavage, relative activity (ratio to wild type); higher = more cleavage; co-transcriptional
Summary of the method: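 A DNA template for a 54-nucleotide Oryza sativa twister ribozyme was synthesised with 97 % wild-type base and 1 % of each other base at the 48 positions downstream of the cleavage site. It was transcribed in vitro for 2 h at 37 °C, allowing co-transcriptional self-cleavage, then reverse-transcribed with a template-switching oligonucleotide, PCR-amplified and deep-sequenced. Cleavage status was scored from reads with or without upstream sequence. Relative activity is fraction cleaved normalised to wild type.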
Work on A38G C20G yielded a self-cleavage of 0.19.
Work on A38G C20A yielded a self-cleavage of 0.9.
A38G C20U showed a self-cleavage of 0.98.
Work on A38U C52G yielded a self-cleavage of 0.98.
With A38U C52U the self-cleavage was 1.01.
Variant A38U C52A has a self-cleavage of 1.
Work on A39C yielded a self-cleavage of 0.99.
A38G G51U showed a self-cleavage of 0.36.
A38G G51A gave a self-cleavage of 0.72.
A38G G51C gave a self-cleavage of 0.11.
With A38C G45A the self-cleavage was 0.32.
Variant A38C G45C has a self-cleavage of 0.05.
Variant A38C G45U has a self-cleavage of 0.1.
Work on A38U G35A yielded a self-cleavage of 0.83.
For A38U G35U, the self-cleavage was 0.89.
In the case of A38U G35C, the self-cleavage is reported as 0.13.
Work on A38G U18G yielded a self-cleavage of 0.84.
For A38G U18A, the self-cleavage was 0.92.
In the case of A38G U18C, the self-cleavage is reported as 0.97.
With A38G C32A the self-cleavage was 0.09.
With A38G C32G the self-cleavage was 0.18.
In the case of A38G C32U, the self-cleavage is reported as 0.12.
A38C G34U showed a self-cleavage of 0.67.
Work on A38C G34C yielded a self-cleavage of 0.38.
Work on A38C G34A yielded a self-cleavage of 0.85.
In the case of A38U U12G, the self-cleavage is reported as 0.31.
Variant A38U U12C has a self-cleavage of 0.4.
In the case of A38U U12A, the self-cleavage is reported as 0.86.
In the case of A38U G23A, the self-cleavage is reported as 0.33.
Variant A38U G23U has a self-cleavage of 0.07.
A38U G23C showed a self-cleavage of 0.07.
A38G G13C gave a self-cleavage of 0.03.
In the case of A38G G13A, the self-cleavage is reported as 0.12.
A38G G13U showed a self-cleavage of 0.03.
Work on A38U C21A yielded a self-cleavage of 0.53.
A38U C21U showed a self-cleavage of 0.99.
Work on A38U C21G yielded a self-cleavage of 0.06.
Variant A38U C26U has a self-cleavage of 0.92.
In the case of A38U C26G, the self-cleavage is reported as 0.09.
Variant A38U C26A has a self-cleavage of 0.04.
A38G G47C showed a self-cleavage of 0.08.
A38G G47U gave a self-cleavage of 0.17.
Work on A38G G47A yielded a self-cleavage of 0.19.
In the case of A38G C9A, the self-cleavage is reported as 0.45.
For A38G C9U, the self-cleavage was 0.7.
A38G C9G showed a self-cleavage of 0.88.
A38U C15U gave a self-cleavage of 0.21.
A38U C15A gave a self-cleavage of 0.23.
Work on A38U C15G yielded a self-cleavage of 0.25.
For A38C G47A, the self-cleavage was 0.19.
Variant A38C G47U has a self-cleavage of 0.22.
Variant A38C G47C has a self-cleavage of 0.08.
With A38G U37C the self-cleavage was 1.05.
With A38G U37A the self-cleavage was 1.
For A38G U37G, the self-cleavage was 1.
A38C G51U gave a self-cleavage of 0.37.
Work on A38C G51A yielded a self-cleavage of 0.69.
For A38C G51C, the self-cleavage was 0.09.
Variant A38G C15A has a self-cleavage of 0.33.
A38G C15U gave a self-cleavage of 0.47.
In the case of A38G C15G, the self-cleavage is reported as 0.35.
Work on A38C G42C yielded a self-cleavage of 0.12.
For A38C G42A, the self-cleavage was 0.35.
Variant A38C G42U has a self-cleavage of 0.07.
With A39C A7G the self-cleavage was 0.12.
A39C A7C showed a self-cleavage of 0.06.
A38U U37A showed a self-cleavage of 1.03.
A38U U37C showed a self-cleavage of 1.04.
With A38U U37G the self-cleavage was 1.03.
A38U G22A showed a self-cleavage of 1.
Variant A38U G22C has a self-cleavage of 0.08.
Variant A38U G22U has a self-cleavage of 0.89.
With A38C U24A the self-cleavage was 0.16.
In the case of A38C U24G, the self-cleavage is reported as 0.04.
Work on A38C U24C yielded a self-cleavage of 0.26.
Variant A38C G23A has a self-cleavage of 0.1.
A38C G23U showed a self-cleavage of 0.07.
In the case of A38C G23C, the self-cleavage is reported as 0.04.
A38U G44U showed a self-cleavage of 0.89.
A38U G44A gave a self-cleavage of 0.92.
Work on A38U G44C yielded a self-cleavage of 0.96.
A38G G50C gave a self-cleavage of 1.
Variant A38G G50U has a self-cleavage of 1.
For A38G G50A, the self-cleavage was 0.74.
A38U A39G showed a self-cleavage of 0.64.
Variant A38U A39U has a self-cleavage of 0.97.
For A38U A39C, the self-cleavage was 0.96.
With A38G G30C the self-cleavage was 0.04.
In the case of A38G G30U, the self-cleavage is reported as 0.04.
Variant A38G G30A has a self-cleavage of 0.05.
A38C U43C showed a self-cleavage of 0.38.
Variant A38C U43G has a self-cleavage of 0.34.
A38C U43A gave a self-cleavage of 0.88.
A38U G48U showed a self-cleavage of 0.08.
For A38U G48C, the self-cleavage was 0.08.
Work on A38U G48A yielded a self-cleavage of 0.1.
A38G G23C gave a self-cleavage of 0.08.
With A38G G23U the self-cleavage was 0.1.
Variant A38G G23A has a self-cleavage of 0.47.
In the case of A38G U24C, the self-cleavage is reported as 0.32.
A38G U24G showed a self-cleavage of 0.03.
A38G U24A gave a self-cleavage of 0.16.
In the case of A38U G19A, the self-cleavage is reported as 0.57.
In the case of A38U G19C, the self-cleavage is reported as 0.04.
For A38U G19U, the self-cleavage was 0.22.
A38U C31U showed a self-cleavage of 0.75.
With A38U C31A the self-cleavage was 0.03.
Work on A38U C31G yielded a self-cleavage of 0.08.
For A38G G48U, the self-cleavage was 0.07.
Work on A38G G48C yielded a self-cleavage of 0.1.
Work on A38G G48A yielded a self-cleavage of 0.11.
Variant A38G G22U has a self-cleavage of 0.85.
For A38G G22A, the self-cleavage was 1.01.
A38G G22C showed a self-cleavage of 0.13.
With A38C G22C the self-cleavage was 0.09.
Variant A38C G22U has a self-cleavage of 0.87.
Variant A38C G22A has a self-cleavage of 1.04.
With A38C G48A the self-cleavage was 0.09.
For A38C G48U, the self-cleavage was 0.07.
Variant A38C G48C has a self-cleavage of 0.08.
Work on A38U C27U yielded a self-cleavage of 0.15.
With A38U C27A the self-cleavage was 0.14.
With A38U C27G the self-cleavage was 0.08.
Work on A38G U12C yielded a self-cleavage of 0.42.
With A38G U12A the self-cleavage was 0.88.
Variant A38G U12G has a self-cleavage of 0.41.
Variant A38C C32G has a self-cleavage of 0.09.
Variant A38C C32A has a self-cleavage of 0.09.
A38C C32U showed a self-cleavage of 0.13.
A38G G54U showed a self-cleavage of 0.94.
A38G G54C showed a self-cleavage of 0.94.
Work on A38G G54A yielded a self-cleavage of 0.92.
Variant A38U A40C has a self-cleavage of 0.06.
Variant A38U A40U has a self-cleavage of 0.55.
Variant A38U A40G has a self-cleavage of 0.64.
With A38U C32G the self-cleavage was 0.12.
Work on A38U C32U yielded a self-cleavage of 0.11.
A38U C32A gave a self-cleavage of 0.08.
In the case of A38U C11U, the self-cleavage is reported as 0.97.
A38U C11A gave a self-cleavage of 0.78.
Work on A38U C11G yielded a self-cleavage of 0.59.
A38G G35A gave a self-cleavage of 0.83.
A38G G35U gave a self-cleavage of 0.86.
In the case of A38G G35C, the self-cleavage is reported as 0.26.
A38C G30C gave a self-cleavage of 0.05.
A38C G30U gave a self-cleavage of 0.03.
A38C G30A gave a self-cleavage of 0.05.
A38G U43A showed a self-cleavage of 0.89.
In the case of A38G U43G, the self-cleavage is reported as 0.62.
A38G U43C gave a self-cleavage of 0.35.
Work on A38U G54U yielded a self-cleavage of 0.95.
With A38U G54C the self-cleavage was 0.89.
Work on A38U G54A yielded a self-cleavage of 0.93.
A38G C26G showed a self-cleavage of 0.14.
In the case of A38G C26A, the self-cleavage is reported as 0.06.
Work on A38G C26U yielded a self-cleavage of 0.85.
Work on A38C G49A yielded a self-cleavage of 0.1.
Work on A38C G49C yielded a self-cleavage of 0.06.
Work on A38C G49U yielded a self-cleavage of 0.1.
A38U gave a self-cleavage of 1.01.
Work on A38G yielded a self-cleavage of 1.01.
For A38U G47C, the self-cleavage was 0.08.
Work on A38U G47U yielded a self-cleavage of 0.19.
With A38U G47A the self-cleavage was 0.18.
A38C G54U showed a self-cleavage of 0.94.
Work on A38C G54A yielded a self-cleavage of 0.96.
A38C G54C gave a self-cleavage of 0.93.
